According to ChEMBL document CHEMBL1133762, “Aureobasidins: structure-activity relationships for the inhibition of the human MDR1 P-glycoprotein ABC-transporter” (J Med Chem, 2000):
≈ marks a conversion by molar mass, not a printed value.

What was measured:
[1] = molecular target: P-glycoprotein (ABCB1, MDR1) (Homo sapiens, UniProt P08183); assay: (§1) Human MDR1 Pgp inhibitory activity by using standard calcein-AM efflux method with the human leukemia CEM cells.; type: cell-based, CCRF-CEM; conditions: probe calcein-AM; for IC50: human, human leukemia CEM cells
[2] = tested on: Saccharomyces cerevisiae; assay: Minimum growth-inhibitory concentration against Saccharomyces cerevisiae ATCC 9763 by agar dilution method by the suspension of a fungi containing ~5 x 10e (7) cells/mL.; type: functional
How it was run: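 Agar dilution on Sabouraud–dextrose agar plates with graded compound concentrations. A loopful of yeast suspension (about 5 × 10⁷ cells/mL) was streaked on the surface. Plates were incubated at 30 °C for 3 days. MIC is the lowest concentration with no detectable growth.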

[3] = molecular target: T1, ATP-dependent translocase ABCB1 (Homo sapiens, UniProt P08183); assay: as §1; type: cell-based, CCRF-CEM
[4] = molecular target: T1, ATP-dependent translocase ABCB1; assay: Direct comparison of the antifungal activities with the relative Pgp-inhibitory potencies, calculated by comparing ug/mL IC50(or IC20).; type: functional
[5] = tested on: Saccharomyces cerevisiae; assay: Relative antifungal activity (against Saccharomyces cerevisiae) compared to AbA

Sequence of P-glycoprotein (ABCB1, MDR1) (P08183 whole entry): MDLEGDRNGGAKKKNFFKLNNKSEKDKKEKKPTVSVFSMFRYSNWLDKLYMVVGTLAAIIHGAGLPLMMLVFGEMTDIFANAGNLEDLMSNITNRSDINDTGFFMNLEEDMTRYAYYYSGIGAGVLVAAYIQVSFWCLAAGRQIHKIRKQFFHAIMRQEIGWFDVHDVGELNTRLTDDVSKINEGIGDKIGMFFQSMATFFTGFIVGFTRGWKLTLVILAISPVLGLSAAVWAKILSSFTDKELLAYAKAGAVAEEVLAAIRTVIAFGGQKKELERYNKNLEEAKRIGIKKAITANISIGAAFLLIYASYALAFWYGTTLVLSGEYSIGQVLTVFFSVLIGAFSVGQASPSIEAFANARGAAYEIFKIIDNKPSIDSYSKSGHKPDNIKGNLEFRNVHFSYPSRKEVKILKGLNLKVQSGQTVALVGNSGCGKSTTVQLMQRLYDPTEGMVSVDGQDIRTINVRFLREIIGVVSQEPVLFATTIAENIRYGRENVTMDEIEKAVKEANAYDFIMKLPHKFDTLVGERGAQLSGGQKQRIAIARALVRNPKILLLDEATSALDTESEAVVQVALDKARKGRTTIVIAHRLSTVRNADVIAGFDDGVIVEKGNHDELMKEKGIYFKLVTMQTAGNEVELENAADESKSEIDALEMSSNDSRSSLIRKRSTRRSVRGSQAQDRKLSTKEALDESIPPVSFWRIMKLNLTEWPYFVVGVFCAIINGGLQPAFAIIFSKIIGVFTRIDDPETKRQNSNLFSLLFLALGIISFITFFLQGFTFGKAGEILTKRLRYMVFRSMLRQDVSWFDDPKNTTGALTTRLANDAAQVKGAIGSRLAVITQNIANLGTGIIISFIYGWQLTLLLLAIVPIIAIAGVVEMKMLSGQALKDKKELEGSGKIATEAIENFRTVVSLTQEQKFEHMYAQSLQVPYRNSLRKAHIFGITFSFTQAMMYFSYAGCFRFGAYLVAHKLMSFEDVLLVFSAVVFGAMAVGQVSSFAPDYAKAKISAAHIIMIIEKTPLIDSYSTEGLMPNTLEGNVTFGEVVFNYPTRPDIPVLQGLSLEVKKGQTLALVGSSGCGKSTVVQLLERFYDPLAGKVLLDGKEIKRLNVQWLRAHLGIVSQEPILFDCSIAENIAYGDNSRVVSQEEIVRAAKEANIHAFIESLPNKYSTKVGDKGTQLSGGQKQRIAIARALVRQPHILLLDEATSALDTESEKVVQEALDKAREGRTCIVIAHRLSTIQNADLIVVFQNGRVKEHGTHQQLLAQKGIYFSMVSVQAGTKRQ
T1 sequence (P08183 whole entry): as above

| SMILES | IC50 [1] [nM] | IC20 [1] [nM] | MIC [2] [µg/mL] | IC50 [3] [nM] | Pgp AbA/analogue ratio [4] | antifungal AbA/analogue ratio [5] |
| --- | --- | --- | --- | --- | --- | --- |
| CC[C@H](C)[C@@H]1NC(=O)[C@@H]2CCCN2C(=O)[C@H](Cc2ccccc2)N(C)C(=O)[C@H](Cc2ccccc2)NC(=O)[C@H](C(C)C)N(C)C(=O)[C@@H]([C@@H](C)CC)OC(=O)[C@@H](C(C)(C)O)N(C)C(=O)[C@H](CC(C)C)NC(=O)[C@H](C(C)C)N(C)C1=O | 390 | 100 | > 25 |  |  |  |
| CC[C@H](C)[C@@H]1NC(=O)[C@@H]2CCCN2C(=O)[C@H](Cc2ccccc2)N(C)C(=O)[C@H](Cc2ccccc2)NC(=O)[C@H](C(C)C)N(C)C(=O)[C@@H]([C@@H](C)CC)OC(=O)C(C(C)(C)O)N(C)C(=O)[C@H](CC(C)C)NC(=O)[C@H](C(C)C)N(C)C1=O (stereo not given in full) |  | 100 |  | 360 |  |  |
| CC[C@@H](C)[C@@H]1NC(=O)[C@@H]2CCCN2C(=O)[C@H](Cc2ccccc2)N(C)C(=O)[C@H](C2CCCCC2)NC(=O)[C@H](C(C)C)N(C)C(=O)[C@@H]([C@@H](C)CC)OC(=O)[C@H](C(C)(C)O)N(C)C(=O)[C@H](CC(C)C)NC(=O)[C@H](C(C)C)N(C)C1=O [listing 1 of 2 here] | 5880 | 1450 |  |  | 0.5 | 0.25 |
| CC[C@@H](C)[C@@H]1NC(=O)[C@@H]2CCCN2C(=O)[C@H](Cc2ccccc2)N(C)C(=O)[C@H](Cc2ccccc2)NC(=O)[C@H](C(C)C)N(C)C(=O)[C@@H]([C@@H](C)CC)OC(=O)[C@]2(OC2(C)C)N(C)C(=O)[C@H](CC(C)C)NC(=O)[C@H](C(C)C)N(C)C1=O | 1550 | 460 |  |  |  |  |
| CC[C@@H](C)[C@@H]1NC(=O)[C@@H]2CCCN2C(=O)[C@H](Cc2ccccc2)N(C)C(=O)[C@H](Cc2ccccc2)NC(=O)[C@H](C(C)C)N(C)C(=O)[C@@H]([C@@H](C)CC)OC(=O)[C@H](C(C)(C)O)N(C)C(=O)[C@H](CC(C)C)NC(=O)C(C(C)C)OC1=O (stereo not given in full) [listing 1 of 2 here] | 1660 | 460 |  |  | 1.4 | < 0.016 |
| CC[C@@H](C)[C@@H]1NC(=O)[C@@H]2CCCN2C(=O)[C@H]([C@H](O)c2ccccc2)N(C)C(=O)[C@H](Cc2ccccc2)NC(=O)[C@H](C(C)C)N(C)C(=O)[C@@H]([C@@H](C)CC)OC(=O)[C@H](C(C)C)N(C)C(=O)[C@H](CC(C)C)NC(=O)[C@H](C(C)C)N(C)C1=O [listing 1 of 2 here] |  |  | 1.7 (≈ 1.54 µM) |  |  |  |
| CC[C@@H](C)[C@@H]1NC(=O)[C@@H]2CCCN2C(=O)[C@H](Cc2ccccc2)N(C)C(=O)[C@H](Cc2ccccc2)NC(=O)[C@H](C(C)C)N(C)C(=O)[C@@H]([C@@H](C)CC)OC(=O)[C@H]([C@H](C)CO)N(C)C(=O)[C@H](CC(C)C)NC(=O)[C@H](C(C)C)N(C)C1=O [listing 1 of 2 here] | 1090 | 360 |  |  | 2.1 | 0.06 |
| CC[C@@H](C)[C@@H]1NC(=O)[C@@H]2CCCN2C(=O)[C@H]([C@H](O)c2ccccc2)N(C)C(=O)[C@H](Cc2ccccc2)NC(=O)[C@H](C(C)C)N(C)C(=O)[C@@H]([C@@H](C)CC)OC(=O)[C@H](C(C)(C)O)N(C)C(=O)[C@H](CC(C)C)NC(=O)[C@H](C(C)C)N(C)C1=O [listing 1 of 2 here] |  |  | 0.8 (≈ 0.716 µM) |  |  |  |
| CC[C@@H](C)[C@@H]1NC(=O)[C@@H]2CCCN2C(=O)[C@H](Cc2ccccc2)N(C)C(=O)[C@H](Cc2ccccc2)NC(=O)[C@H](C(C)C)N(C)C(=O)[C@@H]([C@@H](C)CC)OC(=O)C(=C(C)C)N(C)C(=O)[C@H](CC(C)C)NC(=O)[C@H](C(C)C)N(C)C1=O [listing 1 of 2 here] |  |  | > 25 |  |  |  |
| CC[C@@H](C)[C@@H]1NC(=O)[C@@H]2CCCN2C(=O)[C@H](Cc2ccccc2)N(C)C(=O)[C@H](Cc2ccccc2)NC(=O)[C@H](C(C)C)N(C)C(=O)[C@@H]([C@@H](C)CC)OC(=O)[C@H](C(C)(C)O)N(C)C(=O)[C@H](CC(C)C)NC(=O)[C@H](C(C)C)NC1=O [listing 1 of 2 here] | 7550 | 2670 |  |  | 0.3 | 0.25 |
| CC[C@H](C)[C@@H]1NC(=O)[C@@H]2CCCN2C(=O)[C@@H](Cc2ccccc2)N(C)C(=O)[C@H](Cc2ccccc2)NC(=O)[C@H](C(C)C)N(C)C(=O)[C@@H]([C@@H](C)CC)OC(=O)[C@H](C(C)(C)O)N(C)C(=O)[C@H](CC(C)C)NC(=O)[C@H](C(C)C)N(C)C1=O |  | 910 | 0.2 (≈ 0.182 µM) | 2730 |  |  |
| CC[C@@H](C)[C@@H]1NC(=O)[C@@H]2CCCN2C(=O)[C@H](Cc2ccccc2)N(C)C(=O)[C@H](Cc2ccccc2)NC(=O)[C@H](C(C)C)N(C)C(=O)[C@@H]([C@@H](C)CC)OC(=O)[C@H](C(C)(C)O)N(C)C(=O)[C@H](CC(C)C)NC(=O)C(C(C)C)OC1=O (stereo not given in full) [listing 2 of 2 here] |  |  | > 25 |  |  |  |
| CC[C@@H](C)[C@@H]1NC(=O)[C@@H]2CCCN2C(=O)[C@H](Cc2ccccc2)N(C)C(=O)[C@H](Cc2ccccc2)NC(=O)[C@H](C(C)C)N(C)C(=O)[C@@H]([C@@H](C)CC)OC(=O)C(=C(C)C)N(C)C(=O)[C@H](CC(C)C)NC(=O)[C@H](C(C)C)N(C)C1=O [listing 2 of 2 here] | 180 | 60 |  |  | 12.5 | < 0.016 |
| CC[C@@H](C)[C@@H]1NC(=O)[C@@H]2CCCN2C(=O)[C@H](Cc2ccccc2)N(C)C(=O)[C@H](Cc2ccccc2)NC(=O)[C@H](C(C)C)N(C)C(=O)[C@@H](C(C)C)OC(=O)[C@H](C(C)(C)O)N(C)C(=O)[C@H](CC(C)C)NC(=O)[C@H](C(C)C)N(C)C1=O |  |  | 0.4 (≈ 0.368 µM) |  |  |  |
| CC[C@@H](C)[C@@H]1NC(=O)[C@@H]2CCCN2C(=O)[C@H](Cc2ccccc2)N(C)C(=O)[C@H](Cc2ccccc2)NC(=O)[C@H](C(C)C)N(C)C(=O)[C@@H]([C@@H](C)CC)OC(=O)CN(C)C(=O)[C@H](CC(C)C)NC(=O)[C@H](C(C)C)N(C)C1=O | 890 | 310 |  |  | 2.7 |  |
| CC[C@H](C)[C@@H]1NC(=O)[C@@H]2CCCN2C(=O)[C@H](Cc2ccccc2)N(C)C(=O)[C@H](Cc2ccccc2)NC(=O)[C@H](C(C)C)N(C)C(=O)[C@@H]([C@@H](C)CC)OC(=O)[C@H](C(C)(C)O)N(C)C(=O)[C@H](CC(C)C)NC(=O)[C@@H](C(C)C)N(C)C1=O |  | 1800 | > 25 | > 2730 |  |  |
| CC[C@@H](C)[C@@H]1NC(=O)[C@@H]2CCCN2C(=O)[C@H]([C@H](O)c2ccccc2)N(C)C(=O)[C@H](Cc2ccccc2)NC(=O)[C@H](C(C)C)N(C)C(=O)[C@@H]([C@@H](C)CC)OC(=O)[C@H](C(C)(C)O)N(C)C(=O)[C@H](CC(C)C)NC(=O)[C@H](C(C)C)N(C)C1=O [listing 2 of 2 here] | 2150 | 810 |  |  | 1 | 0.5 |
| CC[C@@H](C)[C@@H]1NC(=O)[C@@H]2CCCN2C(=O)[C@H](Cc2ccccc2)N(C)C(=O)[C@H](C2CCCCC2)NC(=O)[C@H](C(C)C)N(C)C(=O)[C@@H]([C@@H](C)CC)OC(=O)[C@H](C(C)(C)O)N(C)C(=O)[C@H](CC(C)C)NC(=O)[C@H](C(C)C)N(C)C1=O [listing 2 of 2 here] |  |  | 1.6 (≈ 1.46 µM) |  |  |  |
| CC[C@H](C)[C@@H]1NC(=O)[C@@H]2CCCN2C(=O)[C@H](Cc2ccccc2)N(C)C(=O)[C@H](Cc2ccccc2)NC(=O)[C@H](C(C)C)N(C)C(=O)[C@@H]([C@@H](C)CC)OC(=O)[C@H](C(C)(C)O)N(C)C(=O)[C@H](CC(C)C)NC(=O)[C@H](C(C)C)N(C)C1=O | 2270 | 680 | 0.4 (≈ 0.363 µM) |  |  |  |
| CC[C@@H](C)[C@@H]1NC(=O)CCCCCCCNC(=O)[C@H](C(C)C)N(C)C(=O)[C@@H]([C@@H](C)CC)OC(=O)[C@H](C(C)(C)O)N(C)C(=O)[C@H](CC(C)C)NC(=O)[C@H](C(C)C)N(C)C1=O [listing 1 of 2 here] |  |  | > 25 |  |  |  |
| CC[C@@H](C)[C@@H]1NC(=O)CCCCCCCNC(=O)[C@H](C(C)C)N(C)C(=O)[C@@H]([C@@H](C)CC)OC(=O)[C@H](C(C)(C)O)N(C)C(=O)[C@H](CC(C)C)NC(=O)[C@H](C(C)C)N(C)C1=O [listing 2 of 2 here] | 7420 | 2630 |  |  | 0.4 | < 0.016 |
| CC[C@@H](C)[C@@H]1NC(=O)[C@@H]2CCCN2C(=O)[C@H](Cc2ccccc2)N(C)C(=O)[C@H](Cc2ccccc2)NC(=O)[C@H](C(C)C)N(C)C(=O)[C@@H]([C@@H](C)CC)OC(=O)[C@H](C(C)(C)O)N(C)C(=O)[C@H](CC(C)C)NC(=O)[C@H](C(C)C)NC1=O [listing 2 of 2 here] |  |  | 1.6 (≈ 1.47 µM) |  |  |  |
| CC[C@@H](C)[C@@H]1NC(=O)[C@@H]2CCCN2C(=O)[C@H](Cc2ccccc2)N(C)C(=O)[C@H](Cc2ccccc2)NC(=O)[C@H](C(C)C)N(C)C(=O)[C@@H]([C@@H](C)CC)OC(=O)[C@H]([C@H](C)CO)N(C)C(=O)[C@H](CC(C)C)NC(=O)[C@H](C(C)C)N(C)C1=O [listing 2 of 2 here] |  |  | 6.3 (≈ 5.72 µM) |  |  |  |
| CC[C@@H](C)[C@@H]1NC(=O)[C@@H]2CCCN2C(=O)[C@H]([C@H](O)c2ccccc2)N(C)C(=O)[C@H](Cc2ccccc2)NC(=O)[C@H](C(C)C)N(C)C(=O)[C@@H]([C@@H](C)CC)OC(=O)[C@H](C(C)C)N(C)C(=O)[C@H](CC(C)C)NC(=O)[C@H](C(C)C)N(C)C1=O [listing 2 of 2 here] | 1360 | 460 |  |  | 1.7 | 0.25 |
